Test results reported in publication PMC12491721 (Acta Pharmaceutica Sinica. B, 2025).
One block for each compound: values may come before it.

Assays:
[1] = Brain accumulation in orthotopic GBM model, NIRF imaging; type: in vivo, BALB/c-nu mice; details: for time of peak accumulation in brain: orthotopic GL261, i.v., NIRF imaging
In short: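 Orthotopic model: 1 × 10^5 GL261 cells in saline were injected stereotactically into the brains of BALB/c-nu mice (2.0 mm lateral, 0.5 mm anterior to bregma, 3.0 mm depth, 1 μL/min). Test compound or VPF was given i.v. at an equivalent 3 mg/kg VPF content. Brain accumulation was followed by whole-body NIRF imaging, with ex vivo NIRF imaging of GBM tissue at 6 h.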

[2] = test system: GL261 tumor; assay: Immune cell analysis of tumor tissues, flow cytometry; type: in vivo, C57BL/6 mice; details: for apoptosis rate of T cells within tumor tissues vs saline group: CD8+Annexin V+, +L groups
In short: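 Female C57BL/6 mice (6 weeks) bore left-flank tumours from 5 × 10^6 subcutaneous GL261 cells. Treatment was i.v. at 3 mg/kg VPF equivalent; +L groups received 671 nm laser, 100 mW, 15 min, 3 h post-injection. On Day 3, tumours were enzymatically dissociated, Fc-blocked 5 min and antibody-stained 45 min. Flow cytometry gated CD45+CD3+CD8+ cytotoxic T cells and CD8+Annexin V+ damaged T cells. n = 5.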

[3] = test system: GL261 cells; assay: Intracellular ROS generation, DCFH-DA; type: cell-based, mouse; details: GL261, 5 μmol/L 24 h, n = 3
In short: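 GL261 cells were treated 24 h at 5 μmol/L, then loaded with DCFH-DA for 30 min before irradiation (40 mW, 500 s) or no irradiation. Intracellular DCF fluorescence was the read-out. n = 3.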

[4] = test system: Cat B; assay: Target enzyme-specific cleavage, HPLC; type: in vitro ADME; details: pH 5.5 MES buffer, 37 °C, 10 μg/mL Cat B
In short: (§1)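 The self-assembled nanoparticle was incubated at 37 °C in pH 5.5 MES buffer with 10 μg/mL of a single protease: Cat B, Cat D, Cat E, Cat L, caspase-3 or MMP-9. Cat B was also tested in the presence of its irreversible inhibitor Z-FA-FMK. Parent conjugate and cleavage products were followed by HPLC.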

[5] = test system: MMP-9; assay: Enzyme cleavage, HPLC; type: in vitro ADME; details: pH 5.5 MES buffer, 37 °C, 10 μg/mL enzyme
In short: as §1

[6] = test system: Cat E; assay: Enzyme cleavage, HPLC; type: in vitro ADME; details: pH 5.5 MES buffer, 37 °C, 10 μg/mL enzyme
In short: as §1

[7] = test system: Cat D; assay: Enzyme cleavage, HPLC; type: in vitro ADME; details: pH 5.5 MES buffer, 37 °C, 10 μg/mL enzyme
In short: as §1

[8] = test system: GL261 cells; assay: Cytotoxicity, CCK-8; type: cell-based, mouse; details: GL261, 24 h, n = 5
In short: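 GL261 cells were exposed to test compound for 24 h, then incubated 20 min in medium containing 10% CCK-8. Absorbance was read at 450 nm. For the +L arm, the zero-concentration point is cells receiving laser without compound. n = 5.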

[9] = test system: PTP1B; assay: In vitro PTP1B proteolysis; type: cell-based, mouse; details: IFN-γ-treated GL261 cells, Western blot
[10] = Drug loading capacity calculated from molecular weights; type: physicochemical
In short: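 Loading was calculated as (PROTAC MW 1411.59 + VPF MW 702.81) divided by the MW of the whole prodrug conjugate (2595.98). The cathepsin B-cleavable RRK peptide (464.61) is excluded from the numerator.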

[11] = test system: GL261 cells; assay: Coculture assay, lysis of GL261 cells by T cells; type: cell-based, mouse; details: T cells treated 5 μmol/L 48 h, coculture 1 h, CCK-8, n = 3
In short: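 Intratumoral CD8+ T cells were isolated with CD8 microbeads from subcutaneous GL261 flank tumours in C57BL/6 mice and kept in RPMI1640 with 10% FBS at 37 °C, 5% CO2. They were stained with Far red CFSE and treated 48 h at 5 μmol/L. They were then cocultured 1 h with green CFSE-labelled GL261 cells. GL261 viability was measured by CCK-8.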

[12] = test system: GL261 tumor; assay: Therapeutic efficacy in subcutaneous GL261 GBM model; type: in vivo, C57BL/6 mice; details: subcutaneous GL261, i.v. 3 mg/kg VPF equivalent, +L
[13] = test system: intratumoral CD8+ T cells; assay: Exhaustion markers PD-1 and Tim3 in tumor-derived T cells; type: cell-based, mouse; details: for Tim3 expression (Tim3-positive cells) / PD-1 expression (PD-1-positive cells): 5 μmol/L, 48 h, n = 3, mean ± SD; for Tim3 expression (Tim3-positive cells): untreated 65.6 ± 4.84%; for PD-1 expression (PD-1-positive cells): untreated 69.6 ± 6.46%; for PD-1 and Tim3 levels: 24 h, no significant differences between the two groups
[14] = test system: Cat L; assay: Enzyme cleavage, HPLC; type: in vitro ADME; details: pH 5.5 MES buffer, 37 °C, 10 μg/mL enzyme
In short: as §1

[15] = test system: caspase-3; assay: Enzyme cleavage, HPLC; type: in vitro ADME; details: pH 5.5 MES buffer, 37 °C, 10 μg/mL enzyme
In short: as §1

[16] = test system: intratumoral T cells; assay: Extracellular IFN-γ release from tumor-derived T cells; type: cell-based, mouse; details: n = 3
[17] = Hydrodynamic size by dynamic light scattering; type: physicochemical; details: DLS, aqueous condition (saline, 1 mg/mL), mean ± SD, n = 5
In short: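 Nanoassemblies formed spontaneously in aqueous medium without carrier. They were dispersed at 1 mg/mL in saline and sized by dynamic light scattering (hydrodynamic diameter). Morphology was checked by TEM.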

[18] = absence of laser irradiation (-L)

- time of peak accumulation in brain [1]: 6 h
Compound: verteporfin [VPF, reference compound]
- apoptosis rate of T cells within tumor tissues vs saline group [2]: no significant differences
- intracellular ROS generation [3, 18]: no ROS generation was detected
- intracellular ROS generation ([3]; laser 40 mW 500 s (+L)): nearly identical

Compound: VPF–KALAPYIPRRK–ertiprotafib [PNPTP1B]
- time to complete cleavage into PROTAC and VPF–K [4]: ≤ 1 h
- brain fluorescence intensity relative to VPF ([1]; orthotopic GL261, i.v. 3 mg/kg VPF equivalent, 6 h post-injection, NIRF, n = 3): 2.16 fold
- time of peak accumulation in brain [1]: 6 h
- stability with MMP-9 [5]: stable
- stability with Cat E [6]: stable
- stability with Cat D [7]: stable
- cytotoxicity ([8]; CCK-8, with laser irradiation (+L)): even more potent tumor-killing effect
- cytotoxicity ([8]; CCK-8, without laser (-L)): significantly greater cytotoxicity than ertiprotafib
- apoptosis rate of T cells within tumor tissues vs saline group [2]: no significant differences
- increase in cytotoxic T cells in tumor tissues, (+L) relative to (-L) group ([2]; CD45+CD3+CD8+, Day 3, n = 5): 1.2 fold
- intracellular ROS generation [3, 18]: no ROS generation was detected
- intracellular ROS generation ([3]; laser 40 mW 500 s (+L)): nearly identical
- PTP1B and related downstream proteins (pERK, pAKT) levels ([9]; 5 μmol/L, 24 h): fully restored to levels similar to those in IFN-γ-untreated cells
- drug loading capacity, PROTAC share [10]: 54.4%
- drug loading capacity, VPF share [10]: 34.2%
- GL261 cell lysis by cocultured T cells [11]: significantly increased
- time to complete regression in all mice [12]: ≤ 8 days
- Tim3 expression (Tim3-positive cells) [13]: 30.2 ± 4.33%
- PD-1 expression (PD-1-positive cells) [13]: 42.47 ± 6.41%
- PD-1 and Tim3 levels [13]: lower PD-1 and Tim3 levels compared to untreated cells
- stability with Cat L [14]: stable
- stability with caspase-3 [15]: stable
- extracellular release of IFN-γ [16]: higher quantity
- average diameter (hydrodynamic size) [17]: 87.79 ± 1.25 nm

Compound: Cc1cc(-c2c3ccccc3c(Br)c3sc(C)c(C)c23)cc(C)c1O[C@H](Cc1ccccc1)C(=O)O [ertiprotafib, reference compound]
- cytotoxicity ([8]; CCK-8, without laser (-L)): minimum GBM cell death
- PTP1B levels ([9]; pERK and pAKT decreased): no changes in PTP1B levels
- Tim3 expression (Tim3-positive cells) [13]: 47.53 ± 3.11%
- PD-1 expression (PD-1-positive cells) [13]: 57.43 ± 5.29%
- PD-1 and Tim3 levels [13]: lower PD-1 and Tim3 levels compared to untreated cells
